Rows were chosen to be rich in hits. Some 2.6% of all compounds tested hit in one or more screens of this group.
SENP8 block-1 – human SENP8 protease inhibitors, primary screen, biochemical, fluorescence, Nedd8 protein substrate, uHTS; Sentrin-specific protease 8 (Homo sapiens), Q96LD8; recombinant SENP8; inhibition, % at 20 µM; 360,000 compounds, 0.64% hits; AID 602440, 2012; in the data active = inhibition mostly above about 40%, no sharp cut-off; inactive = mostly below about 27%
Target sequence (Q96LD8 whole entry, looked up): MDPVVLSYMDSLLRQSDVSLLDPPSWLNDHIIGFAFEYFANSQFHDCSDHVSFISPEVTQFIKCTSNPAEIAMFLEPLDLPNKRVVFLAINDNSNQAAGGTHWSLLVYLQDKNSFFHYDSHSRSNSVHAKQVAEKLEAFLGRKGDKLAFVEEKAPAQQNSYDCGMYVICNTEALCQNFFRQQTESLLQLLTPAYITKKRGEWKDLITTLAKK
SENP1 FRET inh – human SENP1 catalytic domain inhibitors, primary screen, biochemical, FRET, uHTS; inhibition, % at 10 µM; 360,000 compounds, 0.21% hits; recombinant SENP1 catalytic domain, CyPet-SUMO1-YPet FRET cleavage; AID 624204, 2012;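 active = inhibition at least 30% at 10 µM, raw YFP signal under a set limit, fluorescence ratio 0.5 to 1.5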;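 also: 0% = enzyme with DMSO and 100% = no enzyme wells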
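Test system: human SENP1 catalytic domain; medium: Tris pH 8 buffer plus EDTA, NaCl, BME, BSA, NP40, catalase; incubation: 50 min reaction at room temperature; technique: FRET, CFP and YFP emission; controls: no-enzyme low control and enzyme-plus-DMSO high control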
SENP6 inh – SENP6 protease inhibitors, primary screen, biochemical, luminescence, uHTS. Recombinant SENP6 catalytic domain, aminoluciferin luminescence. 330,000 compounds, 1.8% hits. Sentrin-specific protease 6 (Homo sapiens), Q9GZR1. AID 2599, 2010. inhibition, % at 10 µM;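 active = inhibition above about 50% at the single tested dose, limit read from the data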;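 also: plate controls were DMSO wells with enzyme for no effect and DMSO wells lacking enzyme for full effect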
SENP8 block-2 – SENP8 protease inhibitors, primary screen, biochemical, luminescence; AID 2540, 2010; Sentrin-specific protease 8 (Homo sapiens), Q96LD8; inhibition, % at 10 µM; purified SENP8, Z-RLRGG-aminoluciferin cleavage; 330,000 compounds, 1.2% hits; in the data active = inhibition above about 50%
Platelet DG rel – inhibitors of platelet dense granule secretion, primary screen, cell-based, MLPCN, human platelets. AID 1663, 2009. 300,000 compounds, 0.22% hits. human platelet-rich plasma, SFLLRN dense granule ATP release, luminescence. inhibition, %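 (compounds screened at 7.5 µM in platelet-rich plasma)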;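 active = mean replicate score, as percent of positive control, at or above 50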
SENP7 block – SENP7 protease inhibitors, primary screen, biochemical, luminescence, uHTS; recombinant SENP7, Z-RLRGG-aminoluciferin luminescence, 40 min; inhibition, % at 5 µM; 330,000 compounds, 1.5% hits;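 active = inhibition above about 50% at the single test dose, limit read from the data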;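 also: plate controls were DMSO with enzyme for no effect and no enzyme buffer wells for full effect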
Target sequence (Q9BQF6 706-1050 limits assumed): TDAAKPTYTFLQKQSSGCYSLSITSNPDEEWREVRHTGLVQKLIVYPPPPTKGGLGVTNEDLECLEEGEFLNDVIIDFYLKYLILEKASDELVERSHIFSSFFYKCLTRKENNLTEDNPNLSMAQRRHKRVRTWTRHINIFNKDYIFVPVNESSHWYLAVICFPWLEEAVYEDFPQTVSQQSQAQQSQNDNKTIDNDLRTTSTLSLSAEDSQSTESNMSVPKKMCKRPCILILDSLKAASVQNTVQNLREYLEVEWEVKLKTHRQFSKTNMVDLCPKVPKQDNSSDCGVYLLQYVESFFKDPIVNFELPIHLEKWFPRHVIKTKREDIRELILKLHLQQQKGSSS
SENP8 confirm – SENP8 protease inhibitors, retest, confirmation, biochemical, luminescence, single concentration; shares compounds with SENP7 block; Recombinant SENP8, Z-RLRGG-aminoluciferin luminescence, 60 min; inhibition, % at 12.5 µM; 6,200 compounds, 40% hits; AID 488912, 2010;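 active = mean inhibition across replicates above about 50%, limit read from the data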
SENP6 conf – SENP6 protease inhibitors, confirmation, biochemical, luminescence, single concentration | shares compounds with SENP7 block | recombinant SENP6, Z-RLRGG-aminoluciferin luminescence | inhibition, % at 12.5 µM | 6,200 compounds, 58% hits | AID 488915, 2010
SENP7 conf – SENP7 protease inhibitors, retest, confirmation, biochemical, luminescence, single concentration | shares compounds with SENP7 block | recombinant SENP7, Z-RLRGG-aminoluciferin luminescence, 40 min | inhibition, % at 12.5 µM | 6,200 compounds, 69% hits
Casp3 select – caspase-3 protease inhibitors, confirmation, selectivity assay for SENP inhibitor project, biochemical, single concentration | shares compounds with SENP7 block | purified caspase-3, Z-DEVD-aminoluciferin luminescence, 60 min | inhibition, % at 12.5 µM | 6,200 compounds, 60% hits | AID 488918, 2010;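 active = mean inhibition above about 50%, limit read from the data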;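 also: plate controls were enzyme with DMSO for no effect and wells without caspase-3 for full effect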
Luc interf – counter-screen for SENP inhibitors: luminescence interference; shares compounds with SENP7 block; Pre-incubated SENP8/Z-RLRGG-aminoluciferin, luciferase luminescence interference; inhibition, % at 12.5 µM; 6,200 compounds, 39% hits;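 active = mean inhibition above about 50% when retested at one dose, limit read from the data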;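 also: plate controls were DMSO wells with completed reaction for no effect and substrate without enzyme for full effect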
* hit, by the source's call; . = no result given.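 The calls were made as follows, unless noted: active = mean inhibition above about 50% in the one-dose retest (limit read from the data); inactive = the rest.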

SMILES	SENP8 block-1	SENP1 FRET inh	SENP6 inh	SENP8 block-2	Platelet DG rel	SENP7 block	SENP8 confirm	SENP6 conf	SENP7 conf	Casp3 select	Luc interf
CCN(CC)S(=O)(=O)c1ccc2oc(C(=O)Nc3ccc(OC)cc3OC)c(C)c2c1	-12.0	1.3	10.6	3.6	-7.4	-4.8	.	.	.	.	.
CCCN1C(=O)c2cc(C(=O)Nc3ccccc3C)ccc2C1Nc1ccccc1C (centres undefined)	7.2	2.0	-6.9	2.3	2.2	4.8	.	.	.	.	.
Cc1ccc(N=C/C(C(=O)C(F)(F)F)=C(\O)c2cccs2)cc1	-50.0	-20.9	26.7	20.0	6.0	96.2*	10.4	6.5	0.0	28.6	55.5*
O=c1c2ccccc2oc2ccc(C#CC3(O)CCCCC3)cc12	-215.3	1.1	94.4*	91.9*	9.2	89.3*	92.2*	93.9*	99.4*	83.4*	67.8*
CCCC(=O)Nc1cc(OC)c(NC(=S)Nc2cccc(C)c2)cc1OC	9.9	2.4	.	.	.	.	.	.	.	.	.
CCc1ccc(NC(=O)c2cnn(-c3ccccc3)c2C)cc1	22.0	0.1	59.3*	40.7	-12.3	75.7*	2.3	45.3	50.3*	69.1*	7.6
Cn1/c(=N/NC(=O)c2cccc(OC(F)F)c2)sc2ccccc21	5.1	-1.7	6.7	1.4	6.6	5.6	.	.	.	.	.
N#Cc1ccsc1NC(=O)CCc1ccccc1	8.3	-7.6	23.0	60.1*	2.8	70.4*	13.7	27.8	68.3*	53.2*	47.0
C(/C=C/c1ccccn1)=C\c1ccccc1	-402.3	-1.6	87.4*	80.3*	11.4	88.1*	24.8	65.6*	90.5*	66.4*	52.5*
CCOC(=O)c1c(C)[nH]c(C(=O)OCC(=O)c2ccccc2)c1C	-7.3	0.8	51.0*	42.2	9.3	39.0	46.1	43.5	76.1*	34.7	17.2
CCOc1ccc(C(=O)COC(=O)CC)cc1	25.9	1.9	-2.4	-1.4	-3.4	11.3	.	.	.	.	.
CC(=O)OCC(=O)C1(O)CCC2C3CCC4C(OC(C)=O)C(=O)CCC4(C)C3C(=O)CC21C (centres undefined)	-4.4	0.6	.	.	.	.	.	.	.	.	.
CN=c1scc(-c2cccs2)n1/N=C/c1ccccc1O	-40.3	-0.9	95.8*	93.6*	11.5	94.8*	49.8	93.6*	102.3*	94.4*	18.7
CCc1noc(C)c1C(=O)Nc1nc2ccc(F)cc2s1	-34.4	-7.2	81.2*	64.2*	3.6	65.8*	76.3*	75.6*	94.0*	74.6*	70.8*
O=C(NCc1ccc(F)cc1)C1CCC(CNS(=O)(=O)c2cccs2)CC1 (centres undefined)	-0.4	0.1	-23.7	-10.9	-1.5	-15.1	.	.	.	.	.
Cc1ccc(O)c(NC(=O)c2noc3c2CCc2ccccc2-3)c1	1.5	4.9	6.6	16.1	13.3	66.1*	-31.1	-16.6	-4.9	0.1	-8.2
O=C(Nc1ccccc1)Nc1cccn(Cc2c(F)cccc2Cl)c1=O	-233.1	-3.3	58.4*	54.9*	-0.5	12.7	16.7	49.4	91.5*	50.1*	14.4
COc1cccc(/C=C/C(=O)OCC(=O)c2ccc(C)c(C)c2)c1OC	-400.0	2.2	-0.8	5.2	.	2.2	.	.	.	.	.
Cn1c(/C=C/c2ccccc2)nc2ccccc21	-409.2	-0.2	98.7*	96.6*	81.1*	98.9*	98.8*	99.9*	103.0*	98.6*	98.2*
Nc1oc2ccccc2c(=O)c1C=O	12.0	0.1	12.8	4.8	-6.5	8.6	.	.	.	.	.
O=C(CNc1cccc2ccccc12)N/N=C/c1ccc([N+](=O)[O-])cc1	-104.8	-13.9	74.3*	18.1	-0.5	30.4	11.1	6.7	8.1	4.0	2.3
Cc1ccc(N/N=C/c2ccncc2)cc1	26.5	-3.4	-20.8	-15.0	0.7	4.5	.	.	.	.	.
Cc1cccc(-c2nc(-c3ccncc3)no2)c1	22.0	-0.3	-4.8	78.8*	6.0	81.7*	57.7*	84.1*	97.2*	85.1*	56.5*
Cn1c(=O)c(/C=C/c2ccc(F)cc2)nc2ccccc21	-446.3	-34.6	.	.	-18.0	.	.	.	.	.	.
Cc1ccc(/C(N)=N/OC(=O)c2ccc3c(c2)OCO3)cc1	1.7	2.5	71.4*	59.9*	0.2	42.3	24.2	43.2	87.0*	80.7*	19.7
CCOC(=O)NC(=O)COC(=O)CNC(=O)c1cccc(OC)c1	18.0	1.7	6.2	-0.5	-2.8	7.2	.	.	.	.	.
O=C(NC(=S)Nc1ccc(S(=O)(=O)Nc2nccs2)cc1)c1ccc(F)cc1	10.6	-2.3	64.0*	23.2	1.2	0.9	36.1	33.0	66.1*	45.1	52.1*
Cc1ccc(C(=O)Nc2scc(-c3ccccc3)c2C(=O)O)cc1	-152.7	-1.7	94.4*	92.5*	-7.5	70.0*	7.0	96.9*	101.9*	95.0*	95.1*
Cc1ccc(COc2ccc(/C=N/O)cc2)cc1	2.1	0.5	70.3*	44.7	2.0	56.8*	70.6*	69.9*	86.5*	48.2	46.7
CC(=O)Nc1nc2ccc(Br)cc2s1	13.2	-3.0	80.1*	56.2*	1.9	70.2*	71.6*	69.2*	91.5*	74.2*	58.9*
